Measurements from ChEMBL document CHEMBL4177753, “Structural Modification of Natural Product Ganomycin I Leading to Discovery of a α-Glucosidase and HMG-CoA Reductase Dual Inhibitor Improving Obesity and Metabolic Dysfunction in Vivo” (J Med Chem, 2018).
Active and inactive are the calls of the source. The calls are words filed in the database; no cut-off is given here.

Legend:
Mus musculus [1] = test: Hypolipidemic activity in ob/ob mouse assessed as decrease in macrosteatosis at 3 mg/kg administered daily via oral gavage for 31 days by hematoxylin-eosin staining-based microscopic method; type: functional, organism-based
In short: (§1)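 Male ob/ob mice dosed by gavage (soybean vehicle); liver and abdominal white adipose tissue fixed in 10% formaldehyde-PBS pH 7.4, paraffin-embedded, sectioned, stained with H&E, Oil Red O or sirius red, and examined by light microscopy.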

Mus musculus [2] = test: Toxicity in C57BL/6J mouse assessed as effect on behavior at 30 mg/kg administered daily via oral gavage for 3 months; type: organism-based; details: in vivo
In short: (§2)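 Long-term safety study in C57BL/6J mice, 20 male and 20 female, sorted by gender, blood glucose and body weight into four groups (n = 10 each). Treated groups of each sex got 30.0 mg/kg daily by oral gavage in soybean vehicle. Vehicle groups got an equal volume of soybean. Dosing ran three months, with behavior, survival, body weight, blood glucose, liver function and organ coefficients recorded.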

Mus musculus [3] = test: Toxicity in C57BL/6J mouse assessed as effect on free diet blood glucose levels at 30 mg/kg administered daily via oral gavage for 3 months; type: organism-based; details: in vivo; in short: as §2
Mus musculus [4] = test: Hypolipidemic activity in ob/ob mouse assessed as decrease in size of adipocytes in white adipose tissue at 3 mg/kg administered daily via oral gavage for 31 days by hematoxylin-eosin staining-based microscopic method; type: functional, organism-based; in short: as §1
Mus musculus [5] = test: Antifibrotic activity in ob/ob mouse assessed as decrease in hepatic hydroxyproline levels at 3 mg/kg administered daily via oral gavage for 31 days; type: functional, organism-based
Mus musculus [6] = test: In vivo inhibition of alpha-glucosidase activity in ob/ob mouse assessed as reduction of blood glucose AUC at 0.3 to 3 mg/kg administered daily via oral gavage for 30 days by OSTT; type: functional, organism-based
In short: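 Male ob/ob mice given 0.3–3.0 mg/kg daily by gavage; after overnight fast, sucrose (OSTT) or maltose (OMTT) 4.0 g/kg given orally; blood glucose by glucose meter at 0, 40, 80 and 120 min; AUC calculated from the time course.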

Lachnospiraceae = test: Increase in Lachnospiraceae levels in cecum of ob/ob mouse assessed as increase in level of gut butyrate at 3 mg/kg administered daily via oral gavage for 31 days by GC-MS analysis; type: functional, organism-based
In short: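 Feces collected from ob/ob mice after 3.0 mg/kg gavage treatment; samples lyophilized, ground, 40 mg powder extracted with 1 mL MeOH, sonicated, centrifuged; supernatant analysed for short-chain fatty acids by GC-MS.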

Q: What does the source list for CC(C)=CCC/C(C)=C/CCC1=C[C@H](c2ccc(C(C)(C)C)cc2)OC1=O?
A: Activity (Mus musculus [1]): Active; Activity (Mus musculus [2]): Non-Toxic; Activity (Mus musculus [3]): Non-Toxic; Activity (Mus musculus [4]): Active; Activity (Mus musculus [5]): Active; inhibition (Mus musculus [6]): Active; Activity (Lachnospiraceae): Active
